Legend:
[1] = Apparent terminal elimination half-life in dog after administration of 20 mg/kg dose through peroral route; type: ADME, organism-based, Canis lupus familiaris; set-up: dose 20 mg/kg, route oral; conditions: in vivo, po
How it was run: (§1)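 Conscious dogs (n=3) were given a single 20 mg/kg oral dose. Plasma drug levels were quantified by solid-phase extraction followed by HPLC mass spectrometry, and elimination half-life, Cmax and AUC were derived from the plasma concentration-time profile.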

[2] = Area under curve in dog after administration of 20 mg/kg dose through peroral route; type: ADME, organism-based, Canis lupus familiaris; set-up: dose 20 mg/kg, route oral; conditions: in vivo, po; how it was run: as §1
[3] = Maximum concentration in rat plasma after administration of 50 mg/kg dose through subcutaneous route; type: ADME, organism-based; set-up: dose 50 mg/kg, route subcutaneous; conditions: sc
How it was run: (§2)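 Rats (n=3) received 50 mg/kg subcutaneously. Plasma was sampled over 24 h after dosing the parent aldehyde, or over 30 h after dosing its carbonate prodrug, with parent and prodrug measured. Levels were quantified by solid-phase extraction and HPLC mass spectrometry, and half-life and Cmax were taken from the concentration-time profile.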

[4] = Apparent terminal elimination half-life in rat plasma after administration of 50 mg/kg dose through subcutaneous route; type: ADME, organism-based; set-up: dose 50 mg/kg, route subcutaneous; conditions: sc; how it was run: as §2
[5] = molecular target: Plasminogen (Homo sapiens, UniProt P00747); assay: The compound was tested in vitro for its inhibitory activity against human Plasmin enzyme, activity expressed as IC50
Plasminogen, sequence (P00747 97-580 limits assumed): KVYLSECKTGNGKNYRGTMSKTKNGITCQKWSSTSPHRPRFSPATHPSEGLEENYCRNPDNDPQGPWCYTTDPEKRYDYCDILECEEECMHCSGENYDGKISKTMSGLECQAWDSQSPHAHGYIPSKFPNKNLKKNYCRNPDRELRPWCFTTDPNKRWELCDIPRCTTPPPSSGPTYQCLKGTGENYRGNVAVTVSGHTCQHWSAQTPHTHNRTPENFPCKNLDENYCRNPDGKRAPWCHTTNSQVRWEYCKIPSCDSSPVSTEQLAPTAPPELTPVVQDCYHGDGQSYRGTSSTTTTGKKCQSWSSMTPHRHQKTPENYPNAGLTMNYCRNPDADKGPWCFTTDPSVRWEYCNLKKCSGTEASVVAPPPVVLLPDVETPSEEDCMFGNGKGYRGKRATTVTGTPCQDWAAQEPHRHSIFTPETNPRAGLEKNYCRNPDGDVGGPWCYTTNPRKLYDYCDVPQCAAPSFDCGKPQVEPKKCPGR
Plasminogen, sequence (P00747 581-810 limits assumed): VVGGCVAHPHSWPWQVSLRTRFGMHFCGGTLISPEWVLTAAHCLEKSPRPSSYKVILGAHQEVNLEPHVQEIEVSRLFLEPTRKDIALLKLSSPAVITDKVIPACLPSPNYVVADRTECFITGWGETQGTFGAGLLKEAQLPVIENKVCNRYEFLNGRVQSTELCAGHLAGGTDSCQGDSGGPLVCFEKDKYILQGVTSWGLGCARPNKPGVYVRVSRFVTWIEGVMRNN

[6] = molecular target: Tissue-type plasminogen activator (Homo sapiens, UniProt P00750); assay: The compound was tested in vitro for its inhibitory activity against human t-PA enzyme, activity expressed as IC50
Tissue-type plasminogen activator, sequence (P00750 whole entry): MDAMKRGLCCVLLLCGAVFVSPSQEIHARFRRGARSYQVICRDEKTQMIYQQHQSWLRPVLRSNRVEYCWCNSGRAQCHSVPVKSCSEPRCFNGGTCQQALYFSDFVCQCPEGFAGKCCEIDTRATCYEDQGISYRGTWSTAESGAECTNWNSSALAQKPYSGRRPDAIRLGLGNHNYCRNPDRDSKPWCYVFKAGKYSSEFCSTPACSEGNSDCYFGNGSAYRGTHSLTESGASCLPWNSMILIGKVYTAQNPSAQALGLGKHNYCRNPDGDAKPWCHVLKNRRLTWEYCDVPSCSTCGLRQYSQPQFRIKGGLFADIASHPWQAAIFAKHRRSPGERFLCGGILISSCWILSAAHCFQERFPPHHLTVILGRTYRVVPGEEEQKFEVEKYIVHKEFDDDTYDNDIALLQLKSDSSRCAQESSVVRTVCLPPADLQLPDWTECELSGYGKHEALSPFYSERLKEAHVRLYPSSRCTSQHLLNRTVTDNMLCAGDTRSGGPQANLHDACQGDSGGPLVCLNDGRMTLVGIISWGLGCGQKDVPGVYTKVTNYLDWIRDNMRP
How it was run: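 Human t-PA (1 nM final) was tested for cleavage of chromogenic substrate Pefachrome t-PA. IC50 was taken as the inhibitor concentration giving 50% inhibition of substrate cleavage.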

[7] = molecular target: Urokinase-type plasminogen activator (Homo sapiens, UniProt P00749); assay: The compound was tested in vitro for its inhibitory activity against human urokinase enzyme, activity expressed as IC50
[8] = Maximum concentration in dog after administration of 20 mg/kg dose through peroral route; type: ADME, organism-based, Canis lupus familiaris; set-up: dose 20 mg/kg, route oral; conditions: in vivo, po; how it was run: as §1
[9] = Area under curve in rat plasma after administration of 50 mg/kg dose through subcutaneous route; conditions: sc
[10] = Total concentration in rat plasma after administration of 50 mg/kg dose through subcutaneous route; conditions: sc
[11] = Maximum concentration in rat plasma after administration of 50 mg/kg dose through subcutaneous route; conditions: sc
[12] = Apparent terminal elimination half-life in rat plasma after administration of 50 mg/kg dose through subcutaneous route; conditions: sc
[13] = as above; conditions: sc; remark: listed apart in the source

Row | SMILES | IC50 [5] | IC50 [6] | IC50 [7] | further results
1 | CC(C)COC(=O)N[C@H](CO)C(=O)N[C@@H](C)C(=O)N[C@H]1CCCN(C(=N)N)C1O.O=C(O)C(F)(F)F (some centres not stated) | 1460 nM | > 2500 nM | 23.1 nM | half-life [1]: 51 min; AUC [2]: 38900 ng·h/mL; Cmax [3]: 4700 ng/mL; half-life [4]: 300 min; Cmax [8]: 22900 ng/mL; AUC [9]: 44500 ng·h/mL; Tmax [10]: 2.33 h; Cmax [11]: 4700 ng/mL; half-life [12]: 300 min
2 | C[C@H](NC(=O)[C@@H](CO)NS(=O)(=O)Cc1ccccc1)C(=O)N[C@H]1CCCN(C(=N)N)C1O (some centres not stated) | 275 nM | > 2500 nM | 5.1 nM | 
3 | C[C@@H](NC(=O)[C@@H](CO)NC(=O)OCc1ccccc1)C(=O)N[C@H]1CCCN(C(=N)N)C1O (some centres not stated) | > 2500 nM | > 2500 nM | > 2500 nM | 
4 | CC(C)COC(=O)N[C@H](COC(=O)O)C(=O)N[C@@H](C)C(=O)N[C@H]1CCCN(C(=N)N)C1O.O=C(O)C(F)(F)F (some centres not stated) |  |  |  | AUC [9]: 38600 ng·h/mL; Tmax [10]: 2.67 h; Cmax [11]: 2300 ng/mL; half-life [13]: 642 min
5 | C[C@H](NC(=O)[C@@H](CO)NS(=O)(=O)c1ccccc1)C(=O)N[C@H]1CCCN(C(=N)N)C1O (some centres not stated) | 1170 nM | > 2500 nM |  | 
6 | C[C@H](NC(=O)[C@@H](CO)NS(=O)(=O)CCc1ccccc1)C(=O)N[C@H]1CCCN(C(=N)N)C1O (some centres not stated) | 367 nM | > 2500 nM | 3.1 nM | 
7 | CC(O)[C@@H](NC(=O)OCc1ccccc1)C(=O)N[C@@H](C)C(=O)N[C@H]1CCCN(C(=N)N)C1O (some centres not stated) | 699 nM | > 2500 nM | 261 nM | 
8 | N=C(N)N1CCC[C@@H](NC(=O)[C@H]2CCCCN2C(=O)[C@@H](CO)NC(=O)OCc2ccccc2)C1O (some centres not stated) |  | > 2500 nM | 101 nM | 

Further lines, with some results ahead:

Row | IC50 [5] | IC50 [6] | SMILES | IC50 [7] | further results
9 | 904 nM | > 2500 nM | C[C@H](NC(=O)[C@@H](CO)NC(=O)OCc1ccccc1)C(=O)N[C@H]1CCCN(C(=N)N)C1O (some centres not stated) |  | 
10 | > 2500 nM | > 2500 nM | C[C@H](NC(=O)[C@@](C)(CO)NC(=O)OCc1ccccc1)C(=O)N[C@H]1CCCN(C(=N)N)C1O (some centres not stated) | > 2500 nM | 
11 | 482 nM | > 2500 nM | N=C(N)N1CCC[C@H](NC(=O)C2CCN2C(=O)[C@@H](CO)NC(=O)OCc2ccccc2)C1O (some centres not stated) | 11 nM | 
12 | 125 nM | > 2500 nM | N=C(N)N1CCCC(NC(=O)[C@H]2CCCN2C(=O)C(CO)NC(=O)OCc2ccccc2)C1O (some centres not stated) |  | 
